High-throughput results (PubChem BioAssay)
Sampled rows, rich in hits. Any-hit rate of the full collection: about 3%.
SENP8 block-1 – inhibitors of human SENP8 protease; Q96LD8; purified SENP8, Z-RLRGG-aminoluciferin cleavage, luminescence; inhibition, % at 10 µM; 330,000 tested, 1.2% active; AID 2540; in the data active = inhibition above about 50%
SENP7 inh – SENP7 protease inhibition | Q9BQF6 | recombinant SENP7, Z-RLRGG-aminoluciferin luminescence, 40 min | inhibition, % at 5 µM | 330,000 tested, 1.5% active | AID 434973;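 active = inhibition above about 50% at the single test dose, limit read from the data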
SENP6 inh – SENP6 protease inhibition; 330,000 tested, 1.8% active; Recombinant SENP6 catalytic domain, aminoluciferin luminescence; inhibition, % at 10 µM;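 active = inhibition above about 50% at the single tested dose, limit read from the data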
SENP8 block-2 – inhibitors of human SENP8 protease; Q96LD8; recombinant SENP8, Nedd8 substrate fluorescence; inhibition, % at 20 µM; 360,000 tested, 0.64% active; AID 602440; in the data active = inhibition mostly above about 40%, no sharp cut-off; inactive = mostly below about 27%
UBC13 polyUb – human UBC13 polyubiquitination inhibition. 330,000 tested, 0.47% active. inhibition, % at 20 µM. UBC13 polyubiquitin chain formation, TR-FRET; in the data active = inhibition above about 45%, passing the limit was not always enough
Target sequence (P61088 whole entry, looked up): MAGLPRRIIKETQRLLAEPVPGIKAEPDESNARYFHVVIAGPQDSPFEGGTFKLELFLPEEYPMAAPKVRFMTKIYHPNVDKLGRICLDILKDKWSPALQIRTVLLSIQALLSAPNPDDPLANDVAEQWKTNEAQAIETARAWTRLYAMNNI
Apaf1 inhib – blocks human Apaf-1 apoptosome activity; O14727; reconstituted apoptosome caspase-3 activity, DEVD-Rh110 fluorescence; inhibition, % at 20 µM; 330,000 tested, 0.71% active; AID 489030; active = inhibition of at least 40% at 20 µM
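Material: biochemical Apaf-1 apoptosome reconstitution. Medium: Hepes buffer, pH 7.5. Also added: cytochrome c activation, bis-DEVD rhodamine 110 substrate. Timing: 30 min compound preincubation, 50 min activation, room temperature. Measured by: rhodamine 110 fluorescence at Ex 480/Em 540 nm.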
SENP8 confirm – human SENP8 inhibition, confirmed; shares compounds with SENP7 inh; Recombinant SENP8, Z-RLRGG-aminoluciferin luminescence, 60 min; inhibition, % at 12.5 µM; 6,200 tested, 40% active; AID 488912;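 active = mean inhibition across replicates above about 50%, limit read from the data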
SENP6 confirm – confirmation of human SENP6 protease inhibitors | 6,200 tested, 58% active | inhibition, % at 12.5 µM | recombinant SENP6, Z-RLRGG-aminoluciferin luminescence | shares compounds with SENP7 inh
SENP7 conf – confirmation of human SENP7 protease inhibitors; shares compounds with SENP7 inh; recombinant SENP7, Z-RLRGG-aminoluciferin luminescence, 40 min; inhibition, % at 12.5 µM; 6,200 tested, 69% active; AID 488917
Casp3 select – inhibits human caspase-3 in SENP selectivity test | AID 488918 | purified caspase-3, Z-DEVD-aminoluciferin luminescence, 60 min | shares compounds with SENP7 inh | inhibition, % at 12.5 µM | 6,200 tested, 60% active;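 active = mean inhibition above about 50%, limit read from the data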
Target sequence (P42574 28-227 limits assumed): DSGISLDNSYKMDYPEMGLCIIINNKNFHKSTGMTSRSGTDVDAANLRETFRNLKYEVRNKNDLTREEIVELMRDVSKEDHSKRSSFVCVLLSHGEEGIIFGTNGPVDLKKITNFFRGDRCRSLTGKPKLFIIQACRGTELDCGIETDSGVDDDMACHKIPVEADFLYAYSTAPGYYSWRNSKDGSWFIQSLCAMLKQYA
SENP luc ctr – interferes with luciferase luminescence in SENP counter-screen | shares compounds with SENP7 inh | Pre-incubated SENP8/Z-RLRGG-aminoluciferin, luciferase luminescence interference | inhibition, % at 12.5 µM | 6,200 tested, 39% active;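 active = mean inhibition above about 50% when retested at one dose, limit read from the data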
Of the large screens only hits and unclear results are named; the others gave an inactive call (follow-up assays come after a bar, where shown).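 The calls were made as follows, unless noted: active = mean inhibition above about 50% in the one-dose retest (limit read from the data); inactive = the rest.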

CCCn1c(/C=C/c2ccccc2)nc2ccccc21	SENP8 block-1 62.5, SENP7 inh 70.3, SENP6 inh 72.0 | SENP8 confirm 85.9 | SENP6 confirm 84.5 | SENP7 conf 94.9 | Casp3 select 74.7 | SENP luc ctr 80.9
COCC(C)n1c(C)cc(C(=O)COC(=O)/C=C/c2cccc(F)c2)c1C (centres undefined)	none
C=CCN1CC(O)=C(c2nc3ccccc3[nH]2)C1=N	none
CC(C)c1nnc(NC(=O)CC(=O)Nc2ccccc2C(=O)O)s1	SENP8 block-1 71, SENP7 inh 78, SENP6 inh 81 | SENP8 confirm 87 | SENP6 confirm 87 | SENP7 conf 98 | Casp3 select 94 | SENP luc ctr 86
CC1CCCN(c2ncnc3c2cnn3-c2ccc(Cl)cc2)C1 (centres undefined)	SENP8 block-1 94, SENP7 inh 95, SENP6 inh 94 | SENP8 confirm 90 | SENP6 confirm 94 | SENP7 conf 98 | Casp3 select 92 | SENP luc ctr inactive
CCCCOc1ccc(C(=O)N2CCN(CC(=O)Nc3ccc(C)cc3)CC2)cc1OC	none
CCCc1ccc(OCc2ccc(C(=O)O)o2)c(OC)c1	SENP8 block-1 69, SENP7 inh 54, SENP6 inh 75 | SENP8 confirm 74 | SENP6 confirm 73 | SENP7 conf 92 | Casp3 select inactive | SENP luc ctr 83
COC(=O)c1cc(S(=O)(=O)NCc2ccc(F)cc2)cn1C	none
O=C(NCCNC(=O)c1ccccc1)c1ccccc1	none
[O-]/C(=C(\C(=S)Nc1cccc2ccccc12)[n+]1ccccc1)c1cccs1	SENP6 inh 56 | SENP8 confirm inactive | SENP6 confirm inactive | SENP7 conf inactive | Casp3 select inactive | SENP luc ctr inactive
O=C(Nc1ccc2ccccc2c1)c1ccccc1F	SENP8 block-1 81.8, SENP7 inh 91.9, SENP6 inh 85.5 | SENP8 confirm 64.1 | SENP6 confirm 88.6 | SENP7 conf 97.7 | Casp3 select 81.9 | SENP luc ctr 87.9
CCCC1CCc2[nH]nc(C(=O)NN)c2C1 (centres undefined)	none
COc1ccc(OCCCC(=O)N2CCN(S(=O)(=O)c3cccc(F)c3)CC2)cc1	none
Cc1oc(-c2ccc3c(c2)OCCO3)cc1C(=O)NCC(=O)O	SENP8 block-1 81, SENP6 inh 81 | SENP8 confirm inactive | SENP6 confirm 93 | SENP7 conf 98 | Casp3 select 81 | SENP luc ctr 91
COCCN1C(=O)CSCC1(C)C(=O)NCc1ccccc1 (centres undefined)	none (no result: SENP8 block-1, SENP7 inh, SENP6 inh, UBC13 polyUb, Apaf1 inhib)
C=CCN(C(=O)c1csnn1)C(C(=O)NC1CCCCC1)c1ccc(F)cc1 (centres undefined)	none
O=C(NCc1nnnn1-c1ccc(F)cc1)c1ccc2c(c1)OCO2	none (no result: SENP8 block-1, SENP7 inh, SENP6 inh, UBC13 polyUb, Apaf1 inhib)
Cc1ccc([N+](=O)[O-])cc1N/C=C/C(=O)c1ccco1	none
COc1ccc(/C=N/NC(=O)c2ccoc2C)cc1OC	SENP6 inh 56.3 | SENP8 confirm inactive | SENP6 confirm inactive | SENP7 conf 69.8 | Casp3 select 79.5 | SENP luc ctr 52.0
COc1ccc(-c2cc(C(=O)O)c(C)o2)cc1OC	SENP8 block-1 73, SENP7 inh 82, SENP6 inh 87 | SENP8 confirm 85 | SENP6 confirm 84 | SENP7 conf 97 | Casp3 select 90 | SENP luc ctr 85
C(=N\Nc1ccccn1)/c1ccc2c(c1)OCCO2	SENP8 block-1 71.6, SENP7 inh 83.2, SENP6 inh 85.6 | SENP8 confirm 81.2 | SENP6 confirm 80.1 | SENP7 conf 96.6 | Casp3 select 84.1 | SENP luc ctr inactive
